{
  "source": "ChEMBL document CHEMBL1781943",
  "about": "“Molluscicidal metabolites from an assemblage of Palmyra Atoll cyanobacteria” (J Nat Prod, 2011)",
  "key": {"[1]": {"test": "Cytotoxicity against mouse Neuro2a cells up to 100 uM", "assay_type": "cell-based", "settings": "n2a"}, "Staphylococcus aureus": {"test_system": "Staphylococcus aureus", "test": "Antibacterial activity against methicillin-resistant Staphylococcus aureus", "assay_type": "functional, organism-based"}, "Biomphalaria glabrata": {"test_system": "Biomphalaria glabrata", "test": "Molluscicidal activity against Biomphalaria glabrata assessed as mortality after 24 hrs", "assay_type": "functional", "outline": "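Test organism: the snail Biomphalaria glabrata. Pure compound was made up as a 20 mg/mL stock in EtOH, and an aliquot of this stock was diluted with distilled water to give the snail exposure solution. Snails were scored for death, and LC50 values were reported.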"}, "NCI-H460": {"test_system": "NCI-H460", "test": "Cytotoxicity against human H460 cells up to 100 uM", "assay_type": "cell-based"}, "Candida albicans": {"test_system": "Candida albicans", "test": "Antifungal activity against Candida albicans", "assay_type": "functional, organism-based"}},
  "note": "Calls of active or inactive are those of the source. The rule behind the calls is not given here.",
  "data": [
    {"molecule": "COC(/C=C/CO)=C/C(=O)N1C(=O)C=C[C@@H]1C", "note": "[PALMYRROLINONE]", "values": [
      {"measurement": "Activity", "setting": "[1]", "value": "Non-toxic"},
      {"measurement": "Activity", "setting": "Staphylococcus aureus", "value": "inactive"},
      {"measurement": "LC50", "setting": "Biomphalaria glabrata", "value": 6, "unit": "µM"},
      {"measurement": "Activity", "setting": "NCI-H460", "value": "Non-toxic"},
      {"measurement": "Activity", "setting": "Candida albicans", "value": "inactive"}
    ]},
    {"molecule": "COC1=CC(=O)S[C@@H](CO)C1", "note": "[THIOPALMYRONE]", "values": [
      {"measurement": "Activity", "setting": "[1]", "value": "Non-toxic"},
      {"measurement": "Activity", "setting": "Staphylococcus aureus", "value": "inactive"},
      {"measurement": "LC50", "setting": "Biomphalaria glabrata", "value": 8.3, "unit": "µM"},
      {"measurement": "Activity", "setting": "NCI-H460", "value": "Non-toxic"},
      {"measurement": "Activity", "setting": "Candida albicans", "value": "inactive"}
    ]}
  ]
}
